≈ marks a conversion by molar mass, not a printed value.
Key:
[1] = test system: Aspergillus terreus; experiment: Antifungal activity against Aspergillus terreus ATCC MYA-3633 incubated for 48 hrs by CLSI M38-A2 protocol based method; assay type: functional; conditions: ATCC MYA-3633, 48 h, read-out: MIC100
[2] = test system: Candida albicans; experiment: Antifungal activity against ITC and FLC-susceptible Candida albicans ATCC MYA-2310 incubated for 48 hrs by modified CLSI M27-A3 protocol based method; assay type: functional; conditions: ATCC MYA-2310, 48 h
[3] = Selectivity index, ratio of EC50 for toxicity in human BEAS2B cells to MIC50 for antifungal activity against Candida albicans ATCC 64124; assay type: cell-based; conditions: BEAS-2B cells, read-out: Selectivity Index
How it was run: (§1)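 Selectivity index is the EC50 against the mammalian line (A549 or BEAS-2B) divided by the MIC against the given fungal strain.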

[4] = Selectivity index, ratio of […] for toxicity in human A549 cells to MIC50 for antifungal activity against Aspergillus flavus ATCC MYA-3631; assay type: cell-based; conditions: read-out: Selectivity Index
[5] = Selectivity index, ratio of EC50 for toxicity in human A549 cells to MIC50 for antifungal activity against ITC and FLC-susceptible Candida albicans ATCC MYA-2876; assay type: cell-based; conditions: read-out: Selectivity Index; how it was run: as §1
[6] = Selectivity index, ratio of EC50 for toxicity in human A549 cells to MIC50 for antifungal activity against ITC and FLC-resistant Candida albicans ATCC 1237; assay type: cell-based; conditions: read-out: Selectivity Index; how it was run: as §1
[7] = Selectivity index, ratio of EC50 for toxicity in human BEAS2B cells to MIC50 for antifungal activity against ITC and FLC-resistant Candida albicans ATCC MYA-90819; assay type: cell-based; conditions: BEAS-2B cells, read-out: Selectivity Index
How it was run: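 Ratio of the compound's EC50 against BEAS-2B cells to its MIC against the named C. albicans strain. […] For C. albicans strains other than ATCC 10231, trailing growth meant MIC-2 was taken, meaning 50% growth inhibition.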

[8] = Selectivity index, ratio of […] for toxicity in human A549 cells to MIC50 for antifungal activity against Aspergillus nidulans ATCC 38163; assay type: cell-based; conditions: read-out: Selectivity Index
[9] = Selectivity index, ratio of EC50 for toxicity in human BEAS2B cells to MIC50 for antifungal activity against Candida glabrata ATCC 2001; assay type: cell-based; conditions: BEAS-2B cells, read-out: Selectivity Index; how it was run: as §1
[10] = Selectivity index, ratio of EC50 for toxicity in human BEAS2B cells to MIC50 for antifungal activity against ITC and FLC-resistant Candida albicans ATCC MYA-1003; assay type: cell-based; conditions: BEAS-2B cells, read-out: Selectivity Index; how it was run: as §1
[11] = test system: Candida albicans; experiment: Antifungal activity against ITC and FLC-resistant Candida albicans ATCC 1237 incubated for 48 hrs by modified CLSI M27-A3 protocol based method; assay type: functional; conditions: ATCC 1237, 48 h
How it was run: (§2)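 Because these Candida strains show trailing growth, MIC-2 was read, meaning 50% growth inhibition. Caspofungin and voriconazole were tested here; other controls came from earlier work.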

[12] = test system: Nakaseomyces glabratus; experiment: Antifungal activity against Candida glabrata ATCC 2001 incubated for 48 hrs by modified CLSI M27-A3 protocol based method; assay type: functional; conditions: ATCC 2001, 48 h
[13] = test system: Candida albicans; experiment: Antifungal activity against Candida albicans ATCC 10231 incubated for 48 hrs by modified CLSI M27-A3 protocol based method; assay type: functional; conditions: ATCC 10231, 48 h, read-out: MIC100
How it was run: (§3)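 For C. albicans ATCC 10231, C. krusei ATCC 6258 and C. parapsilosis ATCC 22019, MIC-0 was read, meaning complete growth inhibition. For azole controls, MIC-2 (50% growth inhibition) was reported instead. Caspofungin and voriconazole were tested here; other controls came from earlier work.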

[14] = Hemolytic activity in mouse erythrocytes assessed as hemolysis level at 31.3 ug/ml incubated for 1 hr at 37 degC; assay type: ADME, cell-based, Erythrocyte; conditions: read-out: Activity
How it was run: (§4)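 Mouse erythrocytes incubated 1 h at 37 °C with test agents over 1.95 to 125 µg/mL. Percent lysis is read for each concentration.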

[15] = Hemolytic activity in mouse erythrocytes assessed as hemolysis level at 125 ug/ml incubated for 1 hr at 37 degC; assay type: ADME, cell-based, Erythrocyte; conditions: read-out: Activity; how it was run: as §4
[16] = test system: Candida albicans; experiment: Antifungal activity against Candida albicans ATCC 64124 incubated for 48 hrs by modified CLSI M27-A3 protocol based method; assay type: functional; conditions: ATCC 64124, 48 h
[17] = test system: Candida albicans; experiment: Antifungal activity against ITC and FLC-resistant Candida albicans ATCC MYA-90819 incubated for 48 hrs by modified CLSI M27-A3 protocol based method; assay type: functional; conditions: ATCC MYA-90819, 48 h
[18] = Selectivity index, ratio of EC50 for toxicity in human A549 cells to MIC50 for antifungal activity against ITC and FLC-resistant Candida albicans ATCC MYA-90819; assay type: cell-based; conditions: read-out: Selectivity Index; how it was run: as §1
[19] = Selectivity index, ratio of EC50 for toxicity in human A549 cells to MIC50 for antifungal activity against Candida krusei ATCC 6258
[20] = Selectivity index, ratio of EC50 for toxicity in human BEAS2B cells to MIC100 for antifungal activity against Candida albicans ATCC 10231; assay type: cell-based; conditions: BEAS-2B cells, read-out: Selectivity Index; how it was run: as §1
[21] = Hemolytic activity in mouse erythrocytes assessed as hemolysis level at 7.8 ug/ml incubated for 1 hr at 37 degC; assay type: ADME, cell-based, Erythrocyte; conditions: read-out: Activity; how it was run: as §4
[22] = Selectivity index, ratio of […] for toxicity in human BEAS2B cells to MIC50 for antifungal activity against Aspergillus flavus ATCC MYA-3631; assay type: cell-based; conditions: BEAS-2B cells, read-out: Selectivity Index
[23] = Selectivity index, ratio of EC50 for toxicity in human A549 cells to MIC50 for antifungal activity against ITC and FLC-resistant Candida albicans ATCC MYA-1003; assay type: cell-based; conditions: read-out: Selectivity Index; how it was run: as §1
[24] = test system: Candida parapsilosis; experiment: Antifungal activity against Candida parapsilosis ATCC 22019 incubated for 48 hrs by modified CLSI M27-A3 protocol based method; assay type: functional; conditions: Lodderomyces parapsilosis, ATCC 22019, 48 h; read-out: MIC100; how it was run: as §3
[25] = Selectivity index, ratio of EC50 for toxicity in human A549 cells to MIC50 for antifungal activity against Candida albicans ATCC 64124; assay type: cell-based; conditions: read-out: Selectivity Index; how it was run: as §1
[26] = test system: Aspergillus nidulans; experiment: Antifungal activity against Aspergillus nidulans ATCC 38163 incubated for 48 hrs by CLSI M38-A2 protocol based method; assay type: functional; conditions: ATCC 38163, 48 h, read-out: MIC100
[27] = Selectivity index, ratio of EC50 for toxicity in human A549 cells to MIC100 for antifungal activity against Candida albicans ATCC 10231; assay type: cell-based; conditions: read-out: Selectivity Index; how it was run: as §1
[28] = Selectivity index, ratio of […] for toxicity in human BEAS2B cells to MIC50 for antifungal activity against Aspergillus terreus ATCC MYA-3633; assay type: cell-based; conditions: BEAS-2B cells, read-out: Selectivity Index
[29] = Selectivity index, ratio of EC50 for toxicity in human BEAS2B cells to MIC50 for antifungal activity against ITC and FLC-resistant Candida albicans ATCC 1237; assay type: cell-based; conditions: BEAS-2B cells, read-out: Selectivity Index; how it was run: as §1
[30] = Hemolytic activity in mouse erythrocytes assessed as hemolysis level at 3.9 ug/ml incubated for 1 hr at 37 degC; assay type: ADME, cell-based, Erythrocyte; conditions: read-out: Activity; how it was run: as §4
[31] = Selectivity index, ratio of EC50 for toxicity in human A549 cells to MIC50 for antifungal activity against ITC and FLC-susceptible Candida albicans ATCC MYA-2310; assay type: cell-based; conditions: read-out: Selectivity Index; how it was run: as §1
[32] = test system: Candida albicans; experiment: Antifungal activity against ITC and FLC-susceptible Candida albicans ATCC MYA-2876 incubated for 48 hrs by modified CLSI M27-A3 protocol based method; assay type: functional; conditions: ATCC MYA-2876, 48 h; how it was run: as §2

Structure (SMILES)	MIC [1] [µM]	MIC50 [2] [µM]	selectivity ratio [3]	selectivity ratio [4]	selectivity ratio [5]	selectivity ratio [6]	selectivity ratio [7]	selectivity ratio [8]	selectivity ratio [9]	selectivity ratio [10]	MIC50 [11] [µM]	MIC50 [12] [µM]	MIC [13] [µM]	hemolysis at 1 h, 31.3 ug/ml [14] [%]	hemolysis at 1 h, 125 ug/ml [15] [%]	MIC50 [16] [µM]	MIC50 [17] [µM]	selectivity ratio [18]	selectivity ratio [19]	selectivity ratio [20]	further results
CCCCC(O)(Cn1cncn1)c1ccc(F)cc1F (stereo not drawn)	55.5 (≈ 15.6 µg/mL)	112 (≈ 31.4 µg/mL)	2	2	4	2	2	16	1	9	55.5 (≈ 15.6 µg/mL)	112 (≈ 31.4 µg/mL)	6.9 (≈ 1.94 µg/mL)	3.7	0	55.5 (≈ 15.6 µg/mL)	55.5 (≈ 15.6 µg/mL)	2	522	19	hemolysis at 1 h, 7.8 ug/ml [21]: 0%; selectivity ratio [22]: 2; selectivity ratio [23]: 8; MIC [24]: < 0.11 µM; selectivity ratio [25]: 2; MIC [26]: 6.9 µM (≈ 1.94 µg/mL); selectivity ratio [27]: 16; selectivity ratio [28]: 2; selectivity ratio [29]: 2; hemolysis at 1 h, 3.9 ug/ml [30]: 0%; selectivity ratio [31]: 1; MIC50 [32]: 27.7 µM (≈ 7.79 µg/mL)
CCCCCCC(O)(Cn1cncn1)c1ccc(Cl)cc1Cl (stereo not drawn)	11.4 (≈ 3.9 µg/mL)	5.7 (≈ 1.95 µg/mL)	14	5	21	10	14	42	14	29	5.7 (≈ 1.95 µg/mL)	5.7 (≈ 1.95 µg/mL)	0.7 (≈ 0.24 µg/mL)	92	105	5.7 (≈ 1.95 µg/mL)	5.7 (≈ 1.95 µg/mL)	10	667	117	hemolysis at 1 h, 7.8 ug/ml [21]: 1.6%; selectivity ratio [22]: 7; selectivity ratio [23]: 21; MIC [24]: < 0.09 µM; selectivity ratio [25]: 10; MIC [26]: 1.4 µM (≈ 0.479 µg/mL); selectivity ratio [27]: 83; selectivity ratio [28]: 7; selectivity ratio [29]: 14; hemolysis at 1 h, 3.9 ug/ml [30]: 0%; selectivity ratio [31]: 10; MIC50 [32]: 2.8 µM (≈ 0.958 µg/mL)
CCCCCC(O)(Cn1cncn1)c1ccccc1Cl (stereo not drawn)	53.1 (≈ 15.6 µg/mL)	3.3 (≈ 0.97 µg/mL)	1	1	32	32	65	32	32	4	3.3 (≈ 0.97 µg/mL)	3.3 (≈ 0.97 µg/mL)	26.5 (≈ 7.79 µg/mL)	0	81	> 106	1.6 (≈ 0.47 µg/mL)	65	32	4	hemolysis at 1 h, 7.8 ug/ml [21]: 0%; selectivity ratio [22]: 1; selectivity ratio [23]: 4; MIC [24]: 0.41 µM (≈ 0.12 µg/mL); selectivity ratio [25]: 1; MIC [26]: 3.3 µM (≈ 0.97 µg/mL); selectivity ratio [27]: 4; selectivity ratio [28]: 2; selectivity ratio [29]: 32; hemolysis at 1 h, 3.9 ug/ml [30]: 0%; selectivity ratio [31]: 32; MIC50 [32]: 3.3 µM (≈ 0.97 µg/mL)
CCCCCC(O)(Cn1cncn1)c1ccc(Cl)cc1Cl (stereo not drawn)	11.9 (≈ 3.91 µg/mL)	5.9 (≈ 1.94 µg/mL)	16	8	34	17	16	69	16	32	5.9 (≈ 1.94 µg/mL)	5.9 (≈ 1.94 µg/mL)	0.73 (≈ 0.24 µg/mL)	90.5	100	5.9 (≈ 1.94 µg/mL)	5.9 (≈ 1.94 µg/mL)	17	69	130	hemolysis at 1 h, 7.8 ug/ml [21]: 0%; selectivity ratio [22]: 8; selectivity ratio [23]: 34; MIC [24]: < 0.09 µM; selectivity ratio [25]: 17; MIC [26]: 1.5 µM (≈ 0.492 µg/mL); selectivity ratio [27]: 138; selectivity ratio [28]: 8; selectivity ratio [29]: 16; hemolysis at 1 h, 3.9 ug/ml [30]: 0%; selectivity ratio [31]: 17; MIC50 [32]: 3 µM (≈ 0.985 µg/mL)

— ChEMBL document CHEMBL4265871, “Novel alkylated azoles as potent antifungals” (Eur J Med Chem, 2017)
